The values that follow come from ChEMBL document CHEMBL3393035, “Novel agonists of benzodiazepine receptors: design, synthesis, binding assay and pharmacological evaluation of 1,2,4-triazolo[1,5-a]pyrimidinone and 3-amino-1,2,4-triazole derivatives” (Bioorg Med Chem, 2015).

Series [1] can be described thus: Displacement of [3H]-flumazenil from benzodiazepine receptor in Sprague-Dawley rat brain cortical membranes incubated for 35 mins. In a few lines:
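Rat cortex membranes: homogenized in ice-cold 30 mM Tris-HCl pH 7.4, washed by repeated centrifugation at 4°C, 37°C 30 min preincubation, stored -20°C. 100 µg membrane protein in 50 mM Tris-HCl pH 7.4 with 8.6×10^-5 nmol [3H]-flumazenil plus increasing competitor, 0.5 mL, 30°C 35 min; stopped by centrifugation. NSB with 100 µM diazepam; triplicates; IC50 by nonlinear regression.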
(In a radioligand displacement assay an active substance lowers the binding of a labelled ligand.)

Series [2] has as its system Mus musculus. Nature of the series: Anticonvulsant activity in ip dosed NMRI mouse assessed as reduction in PTZ-induced lethal convulsion dosed 30 mins before PTZ injection and measured 30 mins post PTZ challenge. The class given is functional. In a few lines: (§1)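 Male NMRI mice (18-22 g) were given drug i.p. at 5 ml/kg in DMSO:water (1:10), 30 min before PTZ 100 mg/kg i.p. (in water). Mice were watched for 30 min after PTZ and deaths were counted.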

Series [3] concerns Mus musculus. Nature of the series: Anticonvulsant activity in ip dosed NMRI mouse assessed as reduction in MES-induced seizures by measuring occurrence of hind limb tonic extensions dosed 30 mins before MES injection and measured 30 mins post MES challenge. It counts as functional. To be noted: Hindlimb. In a few lines:
(§2)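 Male NMRI mice (18-22 g) were given drug i.p. at 5 ml/kg in DMSO:water (1:10), 30 min before maximal electroshock (60 Hz, 37.2 mA, 0.25 s). The read-out was occurrence of hind limb tonic extension.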

The subject of series [4] is Mus musculus. Nature of the series: Anticonvulsant activity in ip dosed NMRI mouse assessed as reduction in PTZ-induced lethal convulsion dosed 30 mins before PTZ injection and co-treated with BZD antagonist flumazenil and measured 30 mins post PTZ challenge. It counts as functional, organism-based. In a few lines:
as §1

The test system of series [5] is Mus musculus. Nature of the series: Anticonvulsant activity in ip dosed NMRI mouse assessed as reduction in MES-induced seizures by measuring occurrence of hind limb tonic extensions dosed 30 mins before MES injection and co-treated with 10 mg/kg BZD antagonist flumazenil and measured 30 mins post MES challenge. The class given is functional, organism-based. Details: dose 10 mg/kg. To be noted: Hindlimb. The essentials:
as §2

Series [6] deals with Mus musculus. Nature of the series: Hypnotic effect in NMRI albino mouse assessed as potentiation of pentobarbital sleeping time by measuring duration of loss of righting reflex at 1 mg/kg, ip dosed 30 mins before pentobarbital challenge. Details: dose 1 mg/kg. It counts as functional, organism-based. The essentials: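 Male NMRI mice (18-22 g), n=8 per group, received diazepam i.p. in DMSO:water (1:10), 5 ml/kg. Pentobarbital 65 mg/kg i.p. followed 30 min later. Sleep time was the duration of loss of righting reflex; mice were kept on an electric blanket against hypothermia. Data are mean + SEM.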

Series [7] relates to Mus musculus. Description: Induction of anterograde amnesia in NMRI albino mouse assessed as reduction in latency to enter dark compartment at 0.325 to 2.5 mg/kg, ip by passive avoidance test. The class given is functional, organism-based. In a few lines:
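Male NMRI mice (18-22 g) dosed i.p. in DMSO:water 1:10 (5 ml/kg), 30 min before the test; midazolam 1 mg/kg i.p. in water as reference. On the testing day, 24 h after training, each mouse is placed in the lit compartment and latency to enter the dark compartment is recorded. n=8 per group, mean + SEM.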

Series [8] relates to Mus musculus. Nature of the series: Hypnotic effect in NMRI albino mouse assessed as potentiation of pentobarbital sleeping time by measuring duration of loss of righting reflex at 0.625 mg/kg, ip dosed 30 mins before pentobarbital challenge. The class given is functional, organism-based. Details: dose 0.625 mg/kg. In a few lines:
(§3)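 Male NMRI mice, 18-22 g, 12 weeks old. Test agent and flumazenil (10 mg/kg) in DMSO:water 1:10, 5 ml/kg i.p., 30 min before pentobarbital 65 mg/kg i.p. (in water). Sleep time is the duration of loss of righting reflex. Mice kept on an electric blanket to prevent hypothermia. n=8 per group, mean + SEM.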

Series [9] has as its system Mus musculus. Description: Hypnotic effect in NMRI albino mouse assessed as potentiation of pentobarbital sleeping time by measuring duration of loss of righting reflex dosed intraperitoneally 30 mins before pentobarbital challenge. It counts as functional. In a few lines: as §3
For series [10], the system named is Mus musculus. Nature of the series: Hypnotic effect in NMRI albino mouse assessed as potentiation of pentobarbital sleeping time by measuring duration of loss of righting reflex at 1.25 to 5 mg/kg, ip co-treated with 10 mg/kg BZD receptor antagonist flumazenil. It counts as functional, organism-based. The essentials: as §3
The subject of series [11] is Mus musculus. Description: Toxicity in NMRI albino mouse at 50 mg/kg, ip assessed as induction of toxic reactions measured after 24 hrs post dose. The class given is organism-based. More on the design: dose 50 mg/kg, route intraperitoneal. To be noted: in vivo. In a few lines:
(§4)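 Ten randomly selected male NMRI mice given single i.p. doses of 50 or 150 mg/kg in DMSO:water 1:10 (5 ml/kg), then observed for 24 h for toxic reactions, sedation and hypnosis.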

Series [12] concerns Mus musculus. Nature of the series: Toxicity in NMRI albino mouse at 150 mg/kg, ip assessed as induction of toxic reactions measured after 24 hrs post dose. The class given is organism-based. Details: dose 150 mg/kg, route intraperitoneal. To be noted: in vivo. The essentials:
as §4

The test system of series [13] is Mus musculus. Description: Toxicity in NMRI albino mouse at 50 mg/kg, ip assessed as induction sedation measured after 24 hrs post dose. It counts as organism-based. Details: dose 50 mg/kg, route intraperitoneal. To be noted: in vivo. In a few lines: as §4
Series [14] deals with Mus musculus. Nature of the series: Toxicity in NMRI albino mouse at 150 mg/kg, ip assessed as induction sedation measured after 24 hrs post dose. It counts as organism-based. Details: dose 150 mg/kg, route intraperitoneal. To be noted: in vivo. The essentials: as §4
In series [15] the test system is Mus musculus. Description: Toxicity in NMRI albino mouse at 50 mg/kg, ip assessed as induction hypnosis measured after 24 hrs post dose. The class given is organism-based. More on the design: dose 50 mg/kg, route intraperitoneal. To be noted: in vivo. The essentials: as §4
For series [16], the system named is Mus musculus. Description: Toxicity in NMRI albino mouse at 150 mg/kg, ip assessed as induction hypnosis measured after 24 hrs post dose. It counts as organism-based. More on the design: dose 150 mg/kg, route intraperitoneal. Particulars: in vivo. In a few lines:
as §4

Series [17] has as its system Mus musculus. Nature of the series: Induction of anterograde amnesia in NMRI albino mouse assessed as reduction in latency to enter dark compartment at 1 mg/kg, ip by passive avoidance test. The class given is functional, organism-based. Details: dose 1 mg/kg. The essentials:
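Male NMRI mice (18-22 g), n=8 per group, received midazolam i.p. in distilled water, 5 ml/kg. In the passive avoidance test, mice were placed in the lit compartment on the testing day, 24 h later, and latency to enter the dark compartment was recorded. Data are mean + SEM.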

The source made the active and inactive calls. No cut-off for these calls is given here.

For `CN1C(=O)CN=C(c2ccccc2)c2cc(Cl)ccc21` [DIAZEPAM], the IC50 (usually the concentration at which inhibition is half-maximal) in series [1] came out at 2.5 nM. Besides, in series [1], affinity was put at a Ki of 1.53 nM. Moreover, the results for the median effective dose (ED50) with Mus musculus [2] and in the series with Mus musculus [3] were 0.75 mg/kg and 0.74 mg/kg, respectively. The outcome in the series on Mus musculus [4] and in the series with Mus musculus [5] was inactive. Also, the result in the series on Mus musculus [6] was Active.
Regarding `Cc1cc(=O)n2nc(-c3ccccc3)n(Cc3ccccc3Cl)c2n1`, the IC50 in series [1] is 0.68 nM. Besides, affinity in [1] was put at a Ki of 0.42 nM. Moreover, the values for the ED50 in the series with Mus musculus [2], in the series with Mus musculus [3] and in the series with Mus musculus [9] (ip) were 56.6 mg/kg, 15 mg/kg and 5 mg/kg, respectively. The outcome with Mus musculus [4], in the series on Mus musculus [5], in the series with Mus musculus [8] and in the series with Mus musculus [10] was inactive. Further, in the series on Mus musculus [7], the result was Active. For the same molecule, the Activity entry with Mus musculus [9] was “Dose-dependent effect”; with Mus musculus [11], “Non-toxic”; in the series on Mus musculus [12], “Non-toxic”; with Mus musculus [13], “Toxic”; in the series with Mus musculus [14], “Toxic”; with Mus musculus [15], “Toxic”. Moreover, the Activity result in the series on Mus musculus [16] was “Toxic”.
For the molecule `Cc1ncc2n1-c1ccc(Cl)cc1C(c1ccccc1F)=NC2`, the result in the series with Mus musculus [17] was Active.
Turning to `Cc1cc(=O)n2nc(-c3ccccc3)n(Cc3ccccc3)c2n1`, in [1], the IC50 came out at 2.39 nM and the inhibitory constant (Ki) (in general, the equilibrium dissociation constant of an inhibitor or competing ligand from its target) was 1.46 nM.
In [1], `Nc1nnc(-c2ccccc2)n1Cc1ccc(F)cc1` displayed an IC50 of 4.45 nM and a Ki of 2.73 nM.
On the same counts, the results for `Nc1nnc(-c2ccccc2)n1Cc1ccccc1` are 0.87 nM and 0.53 nM.
On the same counts, the results for `Nc1nnc(-c2ccccc2)n1Cc1ccccc1Cl` are 2.24 nM and 1.37 nM.
The like results for `Cc1cc(=O)n2nc(-c3ccccc3)n(Cc3ccc(F)cc3)c2n1` were, in that order, 1.59 nM and 0.97 nM.
